Assay results taken from ChEMBL document CHEMBL4828755, “A sulfonyl fluoride derivative inhibits EGFRL858R/T790M/C797S by covalent modification of the catalytic lysine” (Eur J Med Chem, 2021).
Activity calls are given as the source filed them. No cut-off for these calls is given here.

Key:
[1] = biological target: Mitogen-activated protein kinase 14 (Homo sapiens) (UniProt Q16539); assay: Inhibition of GST-tagged human full length recombinant p38 alpha expressed in Escherichia coli at 100 to 1000 nM by Z'-LYTE assay; settings: dose 100-1000 nM
Mitogen-activated protein kinase 14 (Homo sapiens), sequence (Q16539 whole entry): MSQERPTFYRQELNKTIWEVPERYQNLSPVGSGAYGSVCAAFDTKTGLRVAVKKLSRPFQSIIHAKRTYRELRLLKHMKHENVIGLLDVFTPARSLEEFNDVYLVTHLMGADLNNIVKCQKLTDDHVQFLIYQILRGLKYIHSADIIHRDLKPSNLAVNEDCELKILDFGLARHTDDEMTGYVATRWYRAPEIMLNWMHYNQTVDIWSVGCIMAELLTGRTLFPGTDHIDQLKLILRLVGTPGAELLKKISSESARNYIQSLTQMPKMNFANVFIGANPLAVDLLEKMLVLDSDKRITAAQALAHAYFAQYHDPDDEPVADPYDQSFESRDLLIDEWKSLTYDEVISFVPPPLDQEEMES

[2] = biological target: T1, Inhibitor of nuclear factor kappa-B kinase subunit beta (Homo sapiens) (UniProt O14920); assay: Inhibition of GST-tagged human full length recombinant IKKbeta expressed in baculovirus expression system at 100 to 1000 nM by Z'-LYTE assay; settings: dose 100-1000 nM
T1 sequence (whole entry): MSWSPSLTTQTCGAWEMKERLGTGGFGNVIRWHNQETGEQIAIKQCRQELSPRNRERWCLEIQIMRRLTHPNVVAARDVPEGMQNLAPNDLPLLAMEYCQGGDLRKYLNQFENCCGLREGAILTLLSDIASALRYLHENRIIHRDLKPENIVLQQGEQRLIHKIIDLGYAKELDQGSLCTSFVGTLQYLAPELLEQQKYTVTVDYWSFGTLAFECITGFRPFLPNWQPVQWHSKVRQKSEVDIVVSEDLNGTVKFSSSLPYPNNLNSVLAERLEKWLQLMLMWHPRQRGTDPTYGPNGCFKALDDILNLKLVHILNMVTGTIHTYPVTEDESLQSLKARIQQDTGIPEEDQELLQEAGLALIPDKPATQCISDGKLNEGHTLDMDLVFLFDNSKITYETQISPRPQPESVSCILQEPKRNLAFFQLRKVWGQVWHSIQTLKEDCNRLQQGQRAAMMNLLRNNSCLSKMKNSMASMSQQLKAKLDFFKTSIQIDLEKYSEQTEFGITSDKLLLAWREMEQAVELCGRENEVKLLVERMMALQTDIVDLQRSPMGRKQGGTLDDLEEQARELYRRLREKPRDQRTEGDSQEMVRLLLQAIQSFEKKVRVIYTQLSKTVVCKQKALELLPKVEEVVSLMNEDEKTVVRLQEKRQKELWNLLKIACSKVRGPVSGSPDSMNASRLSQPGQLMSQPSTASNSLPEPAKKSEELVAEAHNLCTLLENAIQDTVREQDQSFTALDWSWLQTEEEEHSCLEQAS

[3] = biological target: Epidermal growth factor receptor (Homo sapiens, UniProt P00533, C797S/L858R/T790M); assay: Inhibition of EGFR L858R/T790M/C797S triple mutant (unknown origin) using […] preincubated with enzyme and ATP at 10XKm for 3 hrs followed by substrate addition and measured after 1 hr by TR-FRET assay
Epidermal growth factor receptor, sequence (P00533 25-1210 T790M/C797S/L858R limits assumed): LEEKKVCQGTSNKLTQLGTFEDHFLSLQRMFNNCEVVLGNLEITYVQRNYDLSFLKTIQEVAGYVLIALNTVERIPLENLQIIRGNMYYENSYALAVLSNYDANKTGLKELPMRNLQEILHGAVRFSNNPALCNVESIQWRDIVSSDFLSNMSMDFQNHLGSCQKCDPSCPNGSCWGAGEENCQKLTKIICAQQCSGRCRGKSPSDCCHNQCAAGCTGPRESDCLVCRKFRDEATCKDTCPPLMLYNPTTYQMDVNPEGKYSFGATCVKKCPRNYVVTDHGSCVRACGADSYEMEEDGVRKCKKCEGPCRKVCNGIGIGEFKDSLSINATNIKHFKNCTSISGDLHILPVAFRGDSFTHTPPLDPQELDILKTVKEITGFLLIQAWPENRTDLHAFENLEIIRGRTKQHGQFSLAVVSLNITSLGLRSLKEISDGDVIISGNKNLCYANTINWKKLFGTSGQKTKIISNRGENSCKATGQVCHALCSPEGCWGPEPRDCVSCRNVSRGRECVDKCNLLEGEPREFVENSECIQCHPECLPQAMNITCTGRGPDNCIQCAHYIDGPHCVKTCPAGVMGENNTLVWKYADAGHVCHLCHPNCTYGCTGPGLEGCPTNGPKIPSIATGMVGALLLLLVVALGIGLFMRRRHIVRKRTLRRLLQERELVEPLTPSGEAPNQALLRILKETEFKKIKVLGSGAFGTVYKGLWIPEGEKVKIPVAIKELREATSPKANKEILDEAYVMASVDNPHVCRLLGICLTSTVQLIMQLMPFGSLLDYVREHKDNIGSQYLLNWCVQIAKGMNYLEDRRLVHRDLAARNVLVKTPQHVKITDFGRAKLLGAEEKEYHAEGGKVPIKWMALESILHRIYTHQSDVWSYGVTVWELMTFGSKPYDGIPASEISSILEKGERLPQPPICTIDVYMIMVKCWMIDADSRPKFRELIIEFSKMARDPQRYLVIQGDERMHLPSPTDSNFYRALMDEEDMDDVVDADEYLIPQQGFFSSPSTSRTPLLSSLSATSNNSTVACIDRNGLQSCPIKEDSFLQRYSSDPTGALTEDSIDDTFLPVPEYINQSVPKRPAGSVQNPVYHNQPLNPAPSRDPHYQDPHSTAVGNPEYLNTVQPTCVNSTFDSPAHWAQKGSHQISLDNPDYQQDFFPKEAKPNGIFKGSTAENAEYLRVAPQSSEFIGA

[4] = biological target: RAC-beta serine/threonine-protein kinase (Homo sapiens) (UniProt P31751); assay: Inhibition of His-tagged full length human recombinant AKT2 expressed in baculovirus expression system at 1 uM by Z'-LYTE assay
RAC-beta serine/threonine-protein kinase (Homo sapiens), sequence (P31751 whole entry): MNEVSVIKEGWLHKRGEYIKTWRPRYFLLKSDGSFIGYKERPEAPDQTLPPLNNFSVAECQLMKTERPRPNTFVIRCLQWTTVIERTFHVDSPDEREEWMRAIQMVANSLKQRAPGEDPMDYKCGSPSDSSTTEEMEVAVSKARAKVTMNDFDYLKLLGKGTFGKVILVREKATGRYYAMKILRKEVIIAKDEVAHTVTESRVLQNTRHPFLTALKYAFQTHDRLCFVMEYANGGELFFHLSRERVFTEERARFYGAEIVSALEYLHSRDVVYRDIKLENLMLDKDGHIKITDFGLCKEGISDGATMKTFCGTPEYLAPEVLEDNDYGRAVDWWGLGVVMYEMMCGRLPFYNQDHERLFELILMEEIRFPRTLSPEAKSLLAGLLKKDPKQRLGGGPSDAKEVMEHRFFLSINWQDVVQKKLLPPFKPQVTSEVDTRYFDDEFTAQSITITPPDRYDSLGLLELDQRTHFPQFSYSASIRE
Summary of the method: (§1)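 Z'-LYTE FRET kinase panel; phosphorylation of a reference peptide measured with ATP at each enzyme's Km. Compounds tested in 1% DMSO at 0.1 and/or 1 μM. Values are means of two independent experiments with standard deviations.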

[5] = biological target: Fibroblast growth factor receptor 4 (Homo sapiens) (UniProt P22455); assay: Inhibition of His-tagged human recombinant FGFR4 ([…] residues) expressed in baculovirus expression system at 1 uM by Z'-LYTE assay; summary of the method: as §1
Fibroblast growth factor receptor 4 (Homo sapiens), sequence (P22455 22-802 limits assumed): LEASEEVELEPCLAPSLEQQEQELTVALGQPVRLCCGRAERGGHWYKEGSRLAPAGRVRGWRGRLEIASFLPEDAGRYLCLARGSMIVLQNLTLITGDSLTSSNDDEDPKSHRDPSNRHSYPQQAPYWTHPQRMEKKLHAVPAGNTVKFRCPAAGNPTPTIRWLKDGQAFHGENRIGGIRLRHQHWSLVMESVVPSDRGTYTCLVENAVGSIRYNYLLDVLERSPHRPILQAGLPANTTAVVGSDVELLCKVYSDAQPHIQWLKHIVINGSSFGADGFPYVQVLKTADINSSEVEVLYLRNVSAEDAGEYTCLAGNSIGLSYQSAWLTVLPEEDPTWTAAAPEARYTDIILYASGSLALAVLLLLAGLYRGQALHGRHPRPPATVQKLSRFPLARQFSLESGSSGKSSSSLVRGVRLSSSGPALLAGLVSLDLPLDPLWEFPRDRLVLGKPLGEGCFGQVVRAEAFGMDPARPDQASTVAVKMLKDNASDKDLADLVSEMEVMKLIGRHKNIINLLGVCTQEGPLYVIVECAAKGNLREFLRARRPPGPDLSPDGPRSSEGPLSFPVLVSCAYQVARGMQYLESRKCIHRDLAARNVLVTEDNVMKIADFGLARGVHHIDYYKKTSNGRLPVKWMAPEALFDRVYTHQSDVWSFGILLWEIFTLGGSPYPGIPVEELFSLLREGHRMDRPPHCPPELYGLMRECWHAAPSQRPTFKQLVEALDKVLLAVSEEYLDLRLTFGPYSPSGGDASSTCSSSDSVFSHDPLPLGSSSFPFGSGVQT

[6] = biological target: T2, Aurora kinase A (Homo sapiens) (UniProt O14965); assay: Inhibition of His-tagged human full length recombinant AURKA expressed in baculovirus expression system at 1 uM by Z'-LYTE assay; summary of the method: as §1
T2 sequence (whole entry): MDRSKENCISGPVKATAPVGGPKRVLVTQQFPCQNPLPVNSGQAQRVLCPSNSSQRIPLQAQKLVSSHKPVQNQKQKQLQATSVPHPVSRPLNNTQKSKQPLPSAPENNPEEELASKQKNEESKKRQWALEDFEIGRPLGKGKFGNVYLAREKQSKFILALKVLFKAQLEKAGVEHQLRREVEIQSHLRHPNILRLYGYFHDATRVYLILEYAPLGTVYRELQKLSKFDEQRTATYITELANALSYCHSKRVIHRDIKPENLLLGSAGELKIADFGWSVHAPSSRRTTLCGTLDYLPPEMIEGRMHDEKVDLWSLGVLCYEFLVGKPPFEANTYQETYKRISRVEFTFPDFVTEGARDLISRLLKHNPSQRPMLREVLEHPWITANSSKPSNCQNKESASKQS

[7] = biological target: T1, Inhibitor of nuclear factor kappa-B kinase subunit beta (Homo sapiens); assay: Inhibition of GST-tagged human full length recombinant IKKbeta expressed in baculovirus expression system at 1 uM by Z'-LYTE assay; summary of the method: as §1

SMILES | inhibition [1] | inhibition [2] | IC50 [3] [nM] | inhibition [4] [%] | inhibition [5] [%] | inhibition [6] [%] | inhibition [7] [%]
C#CCNC(=O)c1cc(Nc2cc(C3CC3)[nH]n2)nc(N2CCN(Cc3ccc(S(=O)(=O)F)cc3)CC2)n1 | inactive | inactive | – | – | – | – | –
COc1cc(N2CCN(C(C)=O)CC2)ccc1Nc1ncc(Cl)c(Nc2ccc(NCc3ccc(S(=O)(=O)F)cc3)cc2)n1 | – | – | 23 | 90 | < 25 | 100 | < 25
